Assay results of several laboratories.
Compare with care: the assays were run in different laboratories.
Target: Mitogen-activated protein kinase kinase kinase 15 (MAP3K15, Homo sapiens, UniProt Q6ZN16)
Residues used in one study (Q6ZN16 1-1313): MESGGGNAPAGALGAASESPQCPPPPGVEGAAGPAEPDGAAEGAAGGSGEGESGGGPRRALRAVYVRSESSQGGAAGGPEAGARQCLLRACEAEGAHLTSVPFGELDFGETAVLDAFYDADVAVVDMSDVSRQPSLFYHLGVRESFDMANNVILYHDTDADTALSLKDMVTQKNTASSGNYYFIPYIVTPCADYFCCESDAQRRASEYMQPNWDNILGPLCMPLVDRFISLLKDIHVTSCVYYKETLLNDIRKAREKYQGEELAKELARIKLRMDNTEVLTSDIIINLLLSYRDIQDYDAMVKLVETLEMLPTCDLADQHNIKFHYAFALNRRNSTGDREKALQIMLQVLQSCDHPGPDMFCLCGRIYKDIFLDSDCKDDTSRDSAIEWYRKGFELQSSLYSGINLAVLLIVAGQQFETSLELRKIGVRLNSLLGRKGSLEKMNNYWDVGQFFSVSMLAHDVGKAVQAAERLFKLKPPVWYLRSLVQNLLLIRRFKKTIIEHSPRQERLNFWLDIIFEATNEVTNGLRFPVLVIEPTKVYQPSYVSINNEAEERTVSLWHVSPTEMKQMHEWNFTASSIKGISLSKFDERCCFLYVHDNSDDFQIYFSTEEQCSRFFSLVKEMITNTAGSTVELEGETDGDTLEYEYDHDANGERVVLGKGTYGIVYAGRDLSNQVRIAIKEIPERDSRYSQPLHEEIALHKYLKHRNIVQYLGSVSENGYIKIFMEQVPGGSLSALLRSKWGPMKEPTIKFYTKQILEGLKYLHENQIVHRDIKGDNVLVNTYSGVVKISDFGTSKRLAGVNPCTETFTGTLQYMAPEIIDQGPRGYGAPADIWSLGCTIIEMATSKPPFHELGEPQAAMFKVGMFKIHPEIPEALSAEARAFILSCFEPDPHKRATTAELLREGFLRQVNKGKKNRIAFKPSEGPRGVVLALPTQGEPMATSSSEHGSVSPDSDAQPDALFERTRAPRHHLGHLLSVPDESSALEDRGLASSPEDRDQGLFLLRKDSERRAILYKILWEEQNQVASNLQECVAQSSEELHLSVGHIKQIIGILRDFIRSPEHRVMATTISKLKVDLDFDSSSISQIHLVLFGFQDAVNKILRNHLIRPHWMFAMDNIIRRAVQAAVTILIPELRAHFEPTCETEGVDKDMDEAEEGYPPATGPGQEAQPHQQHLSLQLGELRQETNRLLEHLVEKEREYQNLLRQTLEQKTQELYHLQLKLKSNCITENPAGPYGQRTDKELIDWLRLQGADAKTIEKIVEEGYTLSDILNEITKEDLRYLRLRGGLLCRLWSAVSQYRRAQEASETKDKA

Structure (SMILES)	read-out	method	tested at	remaining binding [%]
CN(C)c1nccc(-c2cnn3ncccc23)n1	binding	–	1 µM	91
COc1ccc2c(c1)O[C@@H](c1ccc(OC)c(OC)c1)C[C@H]2NC(=O)C1(c2ccc3c(c2)OC(F)(F)O3)CC1	cell-free assay	competition with immobilised ligand	1 µM	88
Cc1cnc(Nc2ccc(C(=O)N3CCC(N4CCCC4)CC3)cc2)nc1-c1cc2ccccc2s1	binding	competition with immobilised ligand	1 µM	38
Cn1cc(Cl)c2c(Oc3c(F)cc(Nc4cc(Cl)nc(N)n4)cc3F)ccnc21	cell-free assay	competition with immobilised ligand	0.1 µM	84
Nc1ncc2c(n1)-c1c([nH]c3ccc(C#CC4CC4)cc13)CCCC2	binding	competition with immobilised ligand	1 µM	73
Cc1nccc(COC(=O)N2C[C@@H]3[C@@H](CNC(=O)c4ccc5[nH]nnc5c4)[C@@H]3C2)n1	cell-free assay	competition with immobilised ligand	1 µM	95
F[C@@H]1CCN(c2nccc(-c3cnn4ncccc34)n2)C1	binding	–	1 µM	100
CCCCN(CCCC)C(=O)CN1C[C@@H](c2cc(OC)c3c(c2)OCO3)[C@H](C(=O)O)[C@H]1CC(C)(C)CCC	cell-free assay	competition with immobilised ligand	1 µM	99
COc1cnc(Nc2cccc(S(N)(=O)=O)c2)nc1N1CCN(c2ccccc2)CC1	binding	competition with immobilised ligand	1 µM	78
C[C@@]1(Cc2ccc(C#N)cc2)C(=O)N(c2cc(Cl)cc(Cl)c2)c2ncc(C(=O)NC3(c4nc(C5CCC5)no4)CC3)n21	cell-free assay	competition with immobilised ligand	1 µM	81
O=C(c1ccc(Nc2ncc(Cl)c(-c3ccc(Cl)s3)n2)cc1)N1CCC(N2CCCC2)CC1	binding	competition with immobilised ligand	1 µM	52
c1cnn2ncc(-c3ccnc(N4CCC45COC5)n3)c2c1	binding	–	1 µM	68
O=C(Nc1c[nH]nc1C(=O)NC1CCNCC1)c1cc(F)cc(F)c1	binding	competition with immobilised ligand	1 µM	100
CN(CCCC(F)(F)F)c1nccc(-c2cnn3ncccc23)n1	binding	–	1 µM	100
C=CC(=O)N1CCC(C(=O)NCC(=O)N2CCN(c3nc(-c4cnc(N)nc4C(F)F)nc(N4CCOCC4)n3)CC2)CC1	binding	competition with immobilised ligand	1 µM	100
CCN1CCN(Cc2ccc(C(=O)Nc3ccc(C)c(Oc4ccc5c(c4)CC(=O)N5)c3)cc2C(F)(F)F)CC1	binding	competition with immobilised ligand	1 µM	100
Nc1cnc(N2CCc3cc(S(=O)(=O)Nc4c(F)cc(Cl)cc4F)cc(N4CCCC4=O)c32)nc1	cell-free assay	competition with immobilised ligand	1 µM	100
CN(C)c1nccc(-c2cnc3ncccn23)n1	binding	–	1 µM	100
C[C@@H](c1ccc(-n2cnc3c(N)ncnc32)cc1)N1CCc2nn(C)c(Cc3ccccc3)c2C1=O	binding	competition with immobilised ligand	0.1 µM	60
N[C@@H]1CCN(c2nccc(-c3cnn4ncccc34)n2)C1	binding	–	1 µM	92
O=C(NCCCN1CCOCC1)c1ccc(Nc2nccc(-c3cc4ccccc4s3)n2)cc1	binding	competition with immobilised ligand	1 µM	56
